PLCg1 inh – PLC-gamma1 enzyme inhibitors, primary screen, biochemical, fluorescence, purified enzyme; AID 720700, 2013; fluorogenic substrate; inhibition, % at 12.2 µM; hit rate 0.84% among 370,000; in the data active = inhibition above about 9.5%
ADAM10 inh – human ADAM10 inhibitors, primary screen, biochemical, QFRET, HTS | inhibition, % at 7 µM | Disintegrin and metalloproteinase domain-containing protein 10 (Homo sapiens), O14672 | hit rate 0.62% among 370,000 | recombinant ADAM10, EDANS/DABCYL FRET peptide cleavage, 3 h;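 active = inhibition above a per-campaign cutoff equal to the mean of compounds falling between control-based bounds plus 3 SD, cut at about 20% in these data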;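 note: 0% = DMSO wells while the 100% control is not disclosed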
Tb MetRS inh – T. brucei MetRS inhibitors, primary screen, biochemical, luminescence | methionyl-tRNA synthetase (Trypanosoma brucei brucei) | purified T. brucei MetRS, ATP depletion, Kinase-Glo luminescence | inhibition, % at 11.9 µM | hit rate 0.4% among 360,000;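 active = inhibition above a per-plate cutoff of the control wells' mean inhibition plus 3 SD, cut at about 5.5% in these data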;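 note: 0% = DMSO wells median and 100% = median of wells with control inhibitor compound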
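System: purified T. brucei MetRS enzyme / Detection: Kinase-Glo luciferase luminescence reporting remaining unconsumed ATP / Medium: HEPES buffer with MgCl2, KCl, DTT, spermine, BSA, pyrophosphatase / Replication: singlicate, one well per compound / Evaluation: percent inhibition relative to median high and low control wells / Schedule: 2 h aminoacylation at 25 °C after 15 min preincubation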
ADAM17 inh – ADAM17 inhibitors, primary screen, biochemical, QFRET | recombinant ADAM17, EDANS/DABCYL FRET peptide cleavage | inhibition, % at 6.95 µM | hit rate 0.83% among 370,000;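 active = inhibition above the mean of compounds lying between control limits plus 3 SD, set per campaign, cut at about 8.5% in these data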;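 note: 0% = DMSO-only wells as the low control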
PLC-beta3 inh – human PLC-beta3 inhibitors, primary screen, biochemical, fluorescence; Purified PLC-beta3, fluorogenic substrate; hit rate 0.18% among 370,000; inhibition, % at 12.2 µM; 1-phosphatidylinositol 4,5-bisphosphate phosphodiesterase beta-3 (Homo sapiens), Q01970; in the data active = inhibition above about 11%;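 note: 0% = median of compound wells on plate and 100% = full blocker control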
Target sequence (Q01970 whole entry, looked up): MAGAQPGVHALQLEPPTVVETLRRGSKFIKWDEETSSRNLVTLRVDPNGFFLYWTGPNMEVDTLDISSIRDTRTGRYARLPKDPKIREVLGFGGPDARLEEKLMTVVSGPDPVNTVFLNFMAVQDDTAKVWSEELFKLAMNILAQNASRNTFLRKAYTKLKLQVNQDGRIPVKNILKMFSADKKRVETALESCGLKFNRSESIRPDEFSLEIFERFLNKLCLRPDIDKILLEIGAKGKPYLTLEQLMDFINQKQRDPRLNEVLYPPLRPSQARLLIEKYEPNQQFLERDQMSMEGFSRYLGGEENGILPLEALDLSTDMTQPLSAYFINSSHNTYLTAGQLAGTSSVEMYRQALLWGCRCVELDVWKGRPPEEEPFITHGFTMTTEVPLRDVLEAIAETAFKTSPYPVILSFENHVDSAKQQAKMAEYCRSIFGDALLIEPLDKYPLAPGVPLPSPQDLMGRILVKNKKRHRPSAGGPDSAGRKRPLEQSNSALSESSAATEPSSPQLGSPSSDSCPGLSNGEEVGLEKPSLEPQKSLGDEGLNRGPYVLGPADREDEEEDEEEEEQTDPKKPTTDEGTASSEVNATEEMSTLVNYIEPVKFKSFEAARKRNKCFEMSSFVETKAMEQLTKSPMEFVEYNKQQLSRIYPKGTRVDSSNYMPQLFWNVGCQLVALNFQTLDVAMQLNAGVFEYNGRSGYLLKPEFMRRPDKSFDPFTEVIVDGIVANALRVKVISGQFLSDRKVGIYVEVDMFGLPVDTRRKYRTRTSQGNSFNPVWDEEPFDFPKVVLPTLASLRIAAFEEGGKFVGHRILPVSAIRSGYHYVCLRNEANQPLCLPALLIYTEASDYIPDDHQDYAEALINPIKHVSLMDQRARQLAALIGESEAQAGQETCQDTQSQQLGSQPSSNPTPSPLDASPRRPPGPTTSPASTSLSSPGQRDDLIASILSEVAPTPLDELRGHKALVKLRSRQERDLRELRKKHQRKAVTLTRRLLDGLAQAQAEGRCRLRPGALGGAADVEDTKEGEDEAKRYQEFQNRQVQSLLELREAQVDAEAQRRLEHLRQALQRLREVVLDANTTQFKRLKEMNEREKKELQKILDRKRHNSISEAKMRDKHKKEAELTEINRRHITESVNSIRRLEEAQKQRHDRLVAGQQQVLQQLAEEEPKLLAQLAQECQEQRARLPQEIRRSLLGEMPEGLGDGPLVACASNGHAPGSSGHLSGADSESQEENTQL
ADAM10 confirm – human ADAM10 inhibitors, confirmation, biochemical, QFRET, triplicate. shares compounds with ADAM10 inh. ADAM10 QFRET peptide cleavage, EDANS fluorescence. inhibition, % at 6.95 µM. hit rate 1% among 2,100. AID 743208, 2013;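 active = inhibition above about 20% chosen separately for each screening run, limit read from the data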;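 note: 0% = DMSO wells and 100% = marimastat wells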
ADAM17 counter – ADAM17 inhibitors, counter-screen for ADAM10 exosite inhibitor project, biochemical, QFRET, high throughput; inhibition, % at 6.95 µM; hit rate 0.5% among 2,100; ADAM17 QFRET peptide cleavage, EDANS fluorescence; shares compounds with ADAM10 inh;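 active = mean triplicate inhibition above the solvent-only control wells' mean plus 3 SD, cut at about 12% in these data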;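 note: 0% = DMSO wells and 100% = marimastat wells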
Active calls of the source: *; · = no result shown. Sampled rows, rich in hits. Any-hit rate of the full collection: about 2.3%.

SMILES	PLCg1 inh	ADAM10 inh	Tb MetRS inh	ADAM17 inh	PLC-beta3 inh	ADAM10 confirm	ADAM17 counter
O=C(COC(=O)CCc1c[nH]c2ccccc12)NC(c1ccccc1)c1ccccc1	8	24*	0	7	-1	7	2
COCCNC(=O)C1(C)CCCN(C(=O)c2ccc(C)c(F)c2)C1 (configuration not stated)	2	-12	0	4	8	·	·
O=C(Cc1c(Cl)cccc1Cl)Nc1cccc(S(=O)(=O)N2CCOCC2)c1	2	6	-1	-4	-1	·	·
COc1cccc(-c2ncc3ccccc3c2COC(=O)c2ccco2)c1	-1	9	0	-4	0	·	·
CCCCn1c(N)c(N(CCOC)C(=O)c2cccc(S(=O)(=O)N(C)c3ccc(C)cc3)c2)c(=O)[nH]c1=O	5	-13	0	-3	-7	·	·
C[C@@H]1CCCCO[C@@H](CN(C)C(=O)Nc2ccc(C(F)(F)F)cc2)[C@@H](C)CN([C@H](C)CO)C(=O)c2cc(NS(=O)(=O)c3ccc(Cl)cc3)ccc2O1	0	45*	·	16*	4	9	1
CSc1ccc(OC2CCCCC2NS(=O)(=O)c2ccc(Cl)cc2)cc1 (configuration not stated)	0	28*	0	7	-1	9	3
COc1ccc(C(C)(O)c2nc(-c3cccc(F)c3)cs2)cc1 (configuration not stated)	5	22*	0	5	3	3	0
CSc1ccccc1NC(=O)C(=O)c1c[nH]c2ccccc12	-4	22*	0	6	-14	7	2
CCC(CO)Oc1cc(NCc2ccc(Cl)cc2Cl)c2ncn(C(C)C)c2c1 (configuration not stated)	4	22*	2	7	1	5	0
O=C(C[C@H]1C(=O)N(c2ccc(Br)cc2)C[C@@H]1Cc1ccccc1)Nc1ccccc1	6	-1	0	0	10	·	·
CSc1ccc(CN(C)C(=O)c2ccc(S(=O)(=O)Nc3ccccc3)cc2)cc1	6	21*	-1	6	-4	1	0
O=C(O)c1cccc(NC(=S)N/N=C/c2ccccc2OCc2cccc(Br)c2)c1	-21	-4	2	-3	-25	·	·
COC(=O)[C@]12C[C@H](CC(=O)NCc3cccc(C(F)(F)F)c3)C(=O)N(Cc3ccc4c(c3)OCO4)C1=C[C@H](C(C)C)O[C@@H]2C1CC1	-1	20*	·	8	3	7	3
O=C(NC1CCCN(Cc2ccc(Cl)cc2)C1)c1cccc(F)c1 (configuration not stated)	1	82*	-1	-2	-1	1	0
CC1(C)CC2CC(C)(CN2C(=O)c2cc(-c3ccc(O)cc3)on2)C1 (configuration not stated)	2	22*	-1	7	-8	4	0
COc1ccc(N2CCN(c3cc(C(=O)NC4CCCCC4)ncn3)CC2)cc1OC	-1	-8	0	-5	-2	·	·
Cc1nn(C)c(C(=O)N/N=C/c2ccc(-c3ccccc3)cc2)c1Cl	0	-5	0	-1	-4	·	·
CCOC(=O)/C(=N/Nc1ccccc1)Sc1nnc(CCc2ccccc2)n1-c1ccccc1	-1	8	-1	5	0	·	·
CCN(c1ccccc1)S(=O)(=O)c1ccc(Cl)c(NC(=O)CSc2ncn[nH]2)c1	2	23*	0	2	2	3	3
O=C(Nc1ccc(OC(F)F)c(Cl)c1)C(c1ccccc1)c1ccccc1	2	28*	-1	14*	2	7	4
Oc1ccc(C[C@H]2CNC(=S)N2CC2CCCN2C[C@H](Cc2ccc(O)cc2)N2C[C@H](Cc3ccccc3)N(CC3CCCCC3)C2=S)cc1 (some centres not stated)	2	20*	-1	13*	4	25*	9
COc1ccc(NS(=O)(=O)c2ccc(-c3ccccn3)s2)cc1	6	22*	0	5	-4	0	0
CN(CC(=O)Nc1ccc(N2CCOCC2)cc1)C(=O)CCNC(=O)c1ccc(Br)cc1	0	10	0	-4	-4	·	·
Cc1c(Cl)c([N+](=O)[O-])nn1CCCC(=O)Nc1cc(Oc2ccccc2)cc([N+](=O)[O-])c1	5	-10	0	-1	2	·	·
SMILES	PLCg1 inh	ADAM10 inh	Tb MetRS inh	ADAM17 inh	PLC-beta3 inh	ADAM10 confirm	ADAM17 counter
C=CCC[C@@H](Cc1ccc(F)cc1)C(=O)OC[C@H](Cc1c[nH]c2ccccc12)NC(=O)[C@@H](CC=C)CC(=O)NCCO	9	25*	0	7	-3	1	0
CCCCN(C)Cc1c(C)[nH]c2ccccc2c1=O	0	0	1	-1	-2	·	·
CCOC(=O)c1ccc(-c2cc(C)no2)[nH]1	2	1	-1	-4	1	·	·
COc1ccc(S[C@]2(C(=O)N3CCN(c4ncccn4)CC3)CC(=O)N(P(=O)(OC)OC)[C@@H]2c2ccc(OC)cc2)cc1	-1	-2	·	2	-2	·	·
CCCNC(=O)c1cc(C2CCCCN2S(=O)(=O)c2ccccc2)on1 (configuration not stated)	2	84*	0	3	4	2	1
CC(=O)c1ccc(NC(=O)COC(=O)CCN2C(=O)c3cccc([N+](=O)[O-])c3C2=O)cc1	1	0	0	-1	-1	·	·
O=c1cc(CSc2ccccc2)[nH]c2ccccc12	1	0	1	-2	-4	·	·
COC(=O)c1nnn(CC(=O)NC(=O)Nc2ccc(F)cc2)c1C(=O)OC	1	1	1	0	1	·	·
Cc1nn(Cc2cccc(F)c2)c(C)c1NC(=O)c1c(Cl)cnn1C	2	-8	0	-2	1	·	·
CC(=O)Nc1cccc(NC(=O)CS(=O)(=O)c2cn(CC(=O)N(C(C)C)C(C)C)c3ccccc23)c1	-1	-9	1	-1	-6	·	·
Cc1cc2c(cc1C)N(C(=O)CSc1nncn1C)C(C)(C)c1ssc(=S)c1-2	2	8	-1	5	-2	·	·
CCCC1CC(C)(c2csc(Nc3ccc(OCC)cc3)n2)OC1=O (configuration not stated)	2	21*	-1	5	3	8	2
COc1ccc(C(O)c2ncc(-c3cccc(C(F)(F)F)c3)[nH]2)cc1F (configuration not stated)	3	6	0	4	0	·	·
Cc1ccc(C(=O)Nc2ccc(S(=O)(=O)NCc3ccco3)cc2)cc1	1	-1	-1	-5	-1	·	·
